Each block holds one compound with its values, some of them ahead of it.
Legend:
Caco-2 [1] = test: Cellular uptake in human Caco2 cells; type: ADME, cell-based
Caco-2 [2] = test: Apparent permeability from basolateral to apical side in human Caco2 cells in glucose free medium at 25 uM at pH 6.0 in apical side and pH 7.4 at basolateral side by HPLC-DAD analysis; type: ADME, cell-based; settings: caco-2, pH 6, 25 µM
Caco-2 [3] = test: Apparent permeability from apical to basolateral side in human Caco2 cells in glucose free medium at 25 uM at pH 6.0 in apical side and pH 7.4 at basolateral side by HPLC-DAD analysis; type: ADME, cell-based; settings: caco-2, pH 6, 25 µM
Caco-2 [4] = test: Cytotoxicity against human Caco2 cells at 50 to 200 uM relative to control; type: cell-based; settings: caco-2, 200 µM
Summary of the method: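 Toxicity judged from TEER of Caco-2 monolayers, measured with an epithelial voltohmmeter before and after exposure. Compared against control monolayers in transport medium without compound.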

Caco-2 [5] = test: Apparent permeability from basolateral to apical side in human Caco2 cells in HBSS medium at 50 uM by HPLC-DAD analysis; type: ADME, cell-based; settings: caco-2, 50 µM
Caco-2 [6] = test: Apparent permeability from apical to basolateral side in human Caco2 cells in HBSS medium at 50 uM by HPLC-DAD analysis; type: ADME, cell-based; settings: caco-2, 50 µM
Caco-2 [7] = test: Apparent permeability from basolateral to apical side in human Caco2 cells in glucose free medium at 50 uM at pH 6.0 in apical side and pH 7.4 at basolateral side by HPLC-DAD analysis; type: ADME, cell-based; settings: caco-2, pH 6, 50 µM
Caco-2 [8] = test: Apparent permeability from apical to basolateral side in human Caco2 cells in glucose free medium at 50 uM at pH 6.0 in apical side and pH 7.4 at basolateral side by HPLC-DAD analysis; type: ADME, cell-based; settings: caco-2, pH 6, 50 µM
Caco-2 [9] = test: Apparent permeability from basolateral to apical side in human Caco2 cells in glucose free medium at 50 uM at pH 7.4 by HPLC-DAD analysis; type: ADME, cell-based; settings: caco-2, pH 7.4, 50 µM
Caco-2 [10] = test: Apparent permeability from apical to basolateral side in human Caco2 cells in glucose free medium at 50 uM at pH 7.4 by HPLC-DAD analysis; type: ADME, cell-based; settings: caco-2, pH 7.4, 50 µM
Caco-2 [11] = test: Apparent permeability from basolateral to apical side in human Caco2 cells in low glucose medium at 50 uM at pH 7.4 by HPLC-DAD analysis; type: ADME, cell-based; settings: caco-2, pH 7.4, 50 µM
Caco-2 [12] = test: Apparent permeability from apical to basolateral side in human Caco2 cells in low glucose medium at 50 uM at pH 7.4 by HPLC-DAD analysis; type: ADME, cell-based; settings: caco-2, pH 7.4, 50 µM
Caco-2 [13] = test: Apparent permeability from basolateral to apical side in human Caco2 cells in glucose rich medium at 50 to 100 uM at pH 7.4 by HPLC-DAD analysis; type: ADME, cell-based; settings: caco-2, pH 7.4, 100 µM
Caco-2 [14] = test: Apparent permeability from apical to basolateral side in human Caco2 cells in glucose rich medium at 50 to 100 uM at pH 7.4 by HPLC-DAD analysis; type: ADME, cell-based; settings: caco-2, pH 7.4, 100 µM
[15] = Lipophilicity, log P of the compound by micellar chromatography; type: physicochemical
[16] = Stability of the compound at 25 degC by HPLC-DAD analysis; type: physicochemical
Caco-2 [17] = test: Apparent permeability from apical to basolateral side in human Caco2 cells in glucose rich medium at 50 to 100 uM at pH 7.4 by HPLC-DAD analysis; settings: caco-2, pH 7.4, 100 µM
[18] = Efflux ratio of apparent permeability from basolateral to apical side to apical to basolateral side in human Caco2 cells at 25 uM at pH 7.4 by HPLC-DAD analysis; type: ADME, cell-based; settings: Caco-2, pH 7.4
Summary of the method: (§1)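 Glucose-rich transport medium (25 mM glucose), pH 7.4 in both apical and basolateral compartments, donor concentration 25 or 50 μM. Papp = (ΔQ/Δt)/(A·C0), from the linear appearance rate on the receiver side. Ratios are calculated as Papp A→B/Papp B→A and Papp B→A/Papp A→B.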

Caco-2 [19] = test: Efflux ratio of apparent permeability from apical to basolateral side to basolateral to apical side in human Caco2 cells at 25 uM at pH 7.4 by HPLC-DAD analysis; type: ADME, cell-based; settings: caco-2, pH 7.4, 25 µM; summary of the method: as §1
[20] = Apparent permeability from basolateral to apical side in human Caco2 cells at 25 uM at pH 7.4 by HPLC-DAD analysis; type: ADME, cell-based; settings: Caco-2, pH 7.4
[21] = Apparent permeability from apical to basolateral side in human Caco2 cells at 25 uM at pH 7.4 after 30 mins by HPLC-DAD analysis; type: ADME, cell-based; settings: Caco-2, pH 7.4
[22] = Efflux ratio of apparent permeability from basolateral to apical side to apical to basolateral side in human Caco2 cells at 50 uM at pH 7.4 by HPLC-DAD analysis; type: ADME, cell-based; settings: Caco-2, pH 7.4; summary of the method: as §1
Caco-2 [23] = test: Efflux ratio of apparent permeability from apical to basolateral side to basolateral to apical side in human Caco2 cells at 50 uM at pH 7.4 by HPLC-DAD analysis; type: ADME, cell-based; settings: caco-2, pH 7.4, 50 µM; summary of the method: as §1
[24] = Apparent permeability from basolateral to apical side in human Caco2 cells at 50 uM at pH 7.4 by HPLC-DAD analysis; type: ADME, cell-based; settings: Caco-2, pH 7.4
[25] = Apparent permeability from apical to basolateral side in human Caco2 cells at 50 uM at pH 7.4 after 30 mins by HPLC-DAD analysis; type: ADME, cell-based; settings: Caco-2, pH 7.4

Drug uptake (Caco-2 [1]): Active | permeability (Caco-2 [2]): impermeable | permeability (Caco-2 [3]): impermeable
Compound: O=c1cc(-c2ccc(O)cc2)oc2cc(O)cc(O)c12 [APIGENIN]

permeability (Caco-2 [5]): impermeable | permeability (Caco-2 [6]): impermeable | permeability (Caco-2 [7]): impermeable | permeability (Caco-2 [8]): impermeable | permeability (Caco-2 [9]): impermeable | permeability (Caco-2 [10]): impermeable | permeability (Caco-2 [11]): impermeable | permeability (Caco-2 [12]): impermeable | permeability (Caco-2 [13]): impermeable | permeability (Caco-2 [14]): impermeable | logP [15]: -4.31 | Stability [16]: 99% | permeability (Caco-2 [17]): impermeable
Compound: O=c1cc(-c2ccc(O)cc2)oc2c([C@@H]3O[C@H](CO)[C@@H](O)[C@H](O)[C@H]3O)c(O)c([C@@H]3O[C@H](CO)[C@@H](O)[C@H](O)[C@H]3O)c(O)c12
Activity (Caco-2 [4]): Non-toxic

efflux ratio at 25 µM [18]: 0.94 | Ratio (Caco-2 [19]): 1.06 | Papp B→A at 25 µM [20]: 4.41 ×10⁻⁶ cm/s | Papp A→B at 0.5 h, 25 µM [21]: 4.68 ×10⁻⁶ cm/s | efflux ratio at 50 µM [22]: 1.02 | Ratio (Caco-2 [23]): 0.97 | Papp B→A at 50 µM [24]: 4.17 ×10⁻⁶ cm/s | Papp A→B at 0.5 h, 50 µM [25]: 4.07 ×10⁻⁶ cm/s | Stability [16]: 98%
Compound: C=C1CC/C=C(/C(=O)O)C[C@H](O)[C@@H]2[C@@H]1CC2(C)C
Activity (Caco-2 [4]): Non-toxic

Reference: ChEMBL document CHEMBL3120128, “Evaluation of intestinal permeability of vicenin-2 and lychnopholic acid from Lychnophora salicifolia (Brazilian arnicão) using Caco-2 cells” (J Nat Prod, 2014)
